System: MS2 coat protein
Test: apparent Kd, MS2 coat protein; higher = weaker binding; RNA-MaP array; FMN 200 µM where present
Summary of the method: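 Two titrations, one without ligand and one with constant ligand, were run with SNAP-549-labelled MS2 coat protein from 0.7 or 1.5 nM, doubling to 3 µM. The targets were designs transcribed by stalled E. coli RNA polymerase on Illumina sequencing-chip clusters, in 100 mM Tris-HCl pH 7.5, 80 mM KCl, 4 mM MgCl2, BSA, DTT, yeast tRNA and Tween-20. The apparent Kd is the median of filtered per-cluster binding-curve fits, with green signal normalised to red-channel RNA signal and control-cluster median Fmax.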

[1] = designed as: ON switch for flavin mononucleotide, no ligand
[2] = ligand present: flavin mononucleotide, designed as: ON switch for flavin mononucleotide
[3] = designed as: OFF switch for flavin mononucleotide, no ligand
[4] = ligand present: flavin mononucleotide, designed as: OFF switch for flavin mononucleotide

| Sequence | apparent Kd [1] | apparent Kd [2] | apparent Kd [3] | apparent Kd [4] |
| --- | --- | --- | --- | --- |
| UCCACUGCUGAGAAGGGAUACGUCUGGUUCGCAUCAGGAUAUCGAUACAGUGCAGCAUGAGGACAUGAGGAUCACCCAUGUGUC | 0.0216 µM | 0.0193 µM |  |  |
| UCCGCCAAAGGAUAUACUGGGCGUUAAAAUCCUCUUAAAAGACAUGAGGAUCACCCAUGUAGAAGGUUGAGGAA |  |  | 0.209 µM | 0.575 µM |
| UCCGUACUAGGAUAUACAGCAAAAUCAAACAAAUUCCUCAAACAUGAGGAUCACCCAUGUAGAAGGAGUACCAA |  |  | 0.0174 µM | 0.0147 µM |
| UCCUAACCGUAGAAGGGUGACAUGAGGAUCACCCAUGUGCAGCAGCCGUGAACGGCCAUGCUGCCACAGGAUAUACGGAGGAGU | 0.0261 µM | 0.0551 µM |  |  |
| UCCUGGCAAGGAUAUACAUGAGGAUCACCCAUGUGGAGUCGAUGCUGAAUUCUAUUGUGUAGAAGGUGCCUUUC |  |  | 0.0491 µM | 0.0623 µM |
| UCCUGGCGAGGAUAUACAAAGUUUUUCACGUUUUGUUACGAACAUGAGGAUCACCCAUGUAGAAGGUGCUACUG |  |  | 0.116 µM | 0.103 µM |
| UCCUUACAUGAGGAUCACCCAUGUCAGGAUAUCUCCACACUGCGCUUGCGCAGUGUAUAGAGAAGGGACGGGCU |  |  | 0.0342 µM | 0.0262 µM |
| UCCUUAUCGGUCAGGAUAUACACCCGUUUCUCCUUGUAGAAGGGACAUGAGGAUCACCCAUGUACAGUACAUCU |  |  | 0.0204 µM | 0.0191 µM |
| UCCUUGUCCUGAGGAUAUCCGCGGUUCCCAAAAGGAGAAGGCAGGACAUGAGGAUCACCCAUGUACCCAGAGAACGUGCAGAGU |  |  | 0.0192 µM | 0.129 µM |
| UCCUUGUCCUGAGGAUAUCCGUGGUGACCGAAAGGAGAAGGCAGGACAUGAGGAUCACCCAUGUACCCAGAAAACGUGCAGAGU |  |  | 0.0665 µM | 0.458 µM |
| UCGAAAAUGCAAGGAUAUCAAUUAUAGCAAAAUAAGACAUGAGGAUCACCCAUGUAAAUAUGGAGUGAGAAGGUGCAAUAAUUU | 0.413 µM | 0.123 µM |  |  |
| UCGAACGGAAACAAAGUCGAUAGACAUGAGGAUCACCCAUGUAAGGAUAUGCCUACUAAAAGUAGGCAGAAGGUACGCGUUCGA |  |  | 0.0189 µM | 0.0281 µM |
| UCGAACUUUCAUGAAAUUCGCACAUGAGGAUCACCCAUGUACGAGGAUAUGUACUUAAACGGCUAACAGAAGGCGUACUGGGCA |  |  | 0.105 µM | 0.0718 µM |
| UCGAGGUCAGGAUAUACAUGAGGAUCACCCAUGUUGAGAGAAGGUAGGAAAAGAGUAGGUAGAAGGGACGAGAG |  |  | 0.0337 µM | 0.0338 µM |
| UCGAGUCAUGAGAAGGGCUGAUGUUACAUGAGGAUCACCCAUGUCAUGGGCAGGAUAUCAUUGACACGGCUGUACCUUUCUUAC | 0.149 µM | 0.0294 µM |  |  |
| UCGCGGGAGCAGAAGGGAUAGGCCUAUUGUCGUGGAGUCUACACUUAACAUGAGGAUCACCCAUGUCAGGAUAUGCCCACGCGA |  |  | 0.0088 µM | 0.0106 µM |
| UCGCUGCGAGGAUAUACAUGAGGAUCACCCAUGUACGGGUCCGGGUCUUAGUUGAUUGGUAGAAGGCGCAGUGA |  |  | 0.106 µM | 0.212 µM |
| UCGGAGUAAGUGAGGAUAUGUGCGCCUUUAAGCGUACAGAAGGCACAUGAGGAUCACCCAUGUGAGGCCUGCCA |  |  | 0.0189 µM | 0.039 µM |
| UCGGCGCGAGGAUAUGCGGCUCCUGCUUCGGGCCGGAGCGUACAUGAGGAUCACCCAUGUAGAAGGCGCGCCGC |  |  | 0.012 µM | 0.0139 µM |
| UCGGCGCGAGGAUAUGCGGUUCCUGCUUCGGGCCGGAGCGUACAUGAGGAUCACCCAUGUAGAAGGCGCGCCGC |  |  | 0.0143 µM | 0.0146 µM |
| UCGGCGCGAGGAUAUGCGGUUGCUCCCUAGGGUCGGAGCGUACAUGAGGAUCACCCAUGUAGAAGGCGCGCCGC |  |  | 0.0162 µM | 0.0163 µM |
| UCGUAUAUACAAGGAUAUCAAUUAUUGCUAAAUUCAACAUGAGGAUCACCCAUGUAACUAUGGAGUGAGAAGGUGUAAUGACUU | 0.504 µM | 0.476 µM |  |  |
| UCGUUUUUUGAGGAUAUGCGACGUUUUUUCGUCGUAGAAGGCGAUACAUGAGGAUCACCCAUGUUUAUGGGCAU |  |  | 0.19 µM | 0.318 µM |
| UCUACAUAAAUUCAUCAAUACAGAAAGGAUAUGAAAUACAUGAGGAUCACCCAUGUUCAUGGGAAUUAGAAGGUUCAAUUAGCC |  |  | 0.133 µM | 0.0846 µM |
| UCUACGUAAAUUCAUCAAUACAGAAAGGAUAUGAAAUACAUGAGGAUCACCCAUGUGCAUGGGAAUUAGAAGGUUCAAUUAACU |  |  | 0.202 µM | 0.104 µM |
| UCUAUGUAGAUUCGUCAAUACAGUAAGGAUAUGAGAUACAUGAGGAUCACCCAUGUGCAUGUGGAUUAGAAGGUACAAUUAACU |  |  | 0.0837 µM | 0.0739 µM |
| UCUCGACAUGAGGAUCACCCAUGUCAGGAUAUUGUAUUGGAGGUGUUUAACCUUAUGGCAAGAAGGGAUGUGUG |  |  | 0.024 µM | 0.0271 µM |
| UCUCUUGGGCAAGGAUAUCCUGCGCGGUUCCGGUUCGUGUCUGUCACAUGAGGAUCACCCAUGUGGGAGAAGGUGCCUGCGGUU |  |  | 0.0177 µM | 0.0255 µM |

| Sequence | apparent Kd [1] | apparent Kd [2] | apparent Kd [3] | apparent Kd [4] |
| --- | --- | --- | --- | --- |
| UCUGCCGCCGUGAGGAUAUGCCCGCGCGCCCGCGGGCAGAAGGCACAUGAGGAUCACCCAUGUCCCGCGGUUUU |  |  | 0.0163 µM | 0.0373 µM |
| UCUGGAGGAAAACAGACGAAGUGGCCAGAAGGUGAAUGCCACAUGAGGAUCACCCAUGUUUCGAUCAAGGAUAUGGUUUCUCAC | 0.185 µM | 0.0724 µM |  |  |
| UCUUAAGGAGGAUAUACAUGAGGAUCACCCAUGUAUGACCGCAGGGCGUCCUUGUAUCGUAGAAGGCCUCGGUA |  |  | 0.0333 µM | 0.0436 µM |
| UCUUAUCUAGGAUAUCCACCUCCUCACAUGAGGAUCACCCAUGUGCAGAACAACGGUCUCGGAGAAGGAGGUAUUG |  |  | 0.0259 µM | 0.0253 µM |
| UCUUAUUGCAAGGAUAUGCUUUUUAUUUCUUUUGCAGAAGGUGCAACAUGAGGAUCACCCAUGUUUCCGGGUAU |  |  | 0.0241 µM | 0.0595 µM |
| UCUUGUGUUGAGGAUAUGCGCCGGCUCGCUGGCGCAGAAGGCGGCACAUGAGGAUCACCCAUGUCAGUUCGCGA |  |  | 0.502 µM | 0.0607 µM |
| UGAAACUACGAGAAGGACAUGUGGUCCUUCAGUUACAUGAGGAUCACCCAUGUAGGAUAUCGUAGUUUCAGGAUCGUGAGAUCC |  |  | 0.0328 µM | 0.0117 µM |
| UGAAAUCAUGUAGGAUAUGCAUGGCGAAGCUACGCAGAAGGACAUGAGGAUCACCCAUGUUAUAGCUACCCAAUUCGGUGGCAA |  |  | 0.0563 µM | 0.152 µM |
| UGAAAUCAUGUAGGAUAUGCAUGGCGAAGCUACGCAGAAGGACAUGAGGAUCACCCAUGUUAUAGCUACCCGUUACGGUGGCAA |  |  | 0.135 µM | 0.155 µM |
| UGAAAUCAUGUAGGAUAUGCAUGGCGAAGCUACGCAGAAGGACAUGAGGAUCACCCAUGUUAUAGCUACUCAGUUCGGUGGCAA |  |  | 0.0385 µM | 0.195 µM |
| UGAACUUCAGAGAAGGUCGAAUCGCAACGGUUCGAAGGAUAUCUGGAAACAUGAGGAUCACCCAUGUAACCGGGUGGAUGUCCU |  |  | 0.0568 µM | 0.246 µM |
| UGAGCCGGCACUGAGGAUAUUCAUAAUAAAACAUGAGGAUCACCCAUGUAGGCCAGAAGGCCUUGGGAGAAGGCAGGUCGGCUCA | 0.257 µM | 0.0233 µM |  |  |
| UGAGCUUGAGGAUAUACAUGACGUGCCGUAGCACGAGGUCUACAUGAGGAUCACCCAUGUAGAAGGCAAGUUCU |  |  | 0.0296 µM | 0.192 µM |
| UGAGUAGCGAAACAACGCACAUGAGGAUCACCCAUGUCUACACAGGAUAUGCGACGCUCCAGUUAGCAGAAGGGUGAACUCAAA | 0.0364 µM | 0.0897 µM |  |  |
| UGAUAAUACGUCAGGAUAUGCGUCAUAGAGAAGUGGUAGAAGGGACAUGAGGAUCACCCAUGUUUUGGGUUAUA |  |  | 0.132 µM | 0.0935 µM |
| UGAUACUAAGAGAAGGUUCAAACUACAUAUUACAUACAUGAGGAUCACCCAUGUUGGUGAAUAAGAAAGGAUAUUUUACUAUAU |  |  | 0.0257 µM | 0.0216 µM |
| UGAUACUGAGAGAAGGUUCAAACUACAUAUUGCAUACAUGAGGAUCACCCAUGUUGGUGAAUAAGAAAGGAUAUUUUACUAUAU |  |  | 0.047 µM | 0.0328 µM |
| UGAUAGGACAGAGGAUAUACAGAUAGGAUCUACUAUCAAACAGUCCUGACAUGAGGAUCACCCAUGUAGAAGGCUGUCCUAUCU |  |  | 0.0227 µM | 0.0988 µM |
| UGAUAGGACAGAGGAUAUACCGAUAGGAUCUACUAUCGAAUAAUCCUCACAUGAGGAUCACCCAUGUAGAAGGCUGUCCUAUCU |  |  | 0.0197 µM | 0.144 µM |
| UGAUAGGACAGAGGAUAUACGUAUAGUUACCUCUACAUGAGGAUCACCCAUGUAGAAGGCUGUCCUAUCUAAGUCGGAAACGAC |  |  | 0.00477 µM | 0.00578 µM |
| UGAUAGGACAGAGGAUAUACGUAUAUUCUCCUAAACAUGAGGAUCACCCAUGUAGAAGGCUGUCCUAUCUAAGUCGGAAACGAC |  |  | 0.0054 µM | 0.0234 µM |
| UGAUAGGACAGAGGAUAUACGUCCUAGAGAUACUAGGAAAGUUUCCUCACAUGAGGAUCACCCAUGUAGAAGGCUGUCCUAUCU |  |  | 0.019 µM | 0.472 µM |
| UGAUCGAAAGAUCAUAGAUUCUGCUAGGAUAUGCAGAAGUUUCAAUUUACAUGAGGAUCACCCAUGUAGAAGGAGUAGAGUCUA |  |  | 0.00548 µM | 0.00598 µM |
| UGAUCGAGAGAUCUUAGAUUCUGGUAGGAUAUACAUAUUGUAAUAUAGACAUGAGGAUCACCCAUGUAGAAGGACUAGAGUCUA |  |  | 0.0066 µM | 0.0115 µM |
| UGAUCGAGAGAUCUUAGAUUCUGGUAGGAUAUACAUUAUAGAAGUUAUACAUGAGGAUCACCCAUGUAGAAGGACUAGAGUCUA |  |  | 0.00573 µM | 0.00754 µM |
| UGAUCGAGAGAUCUUAGAUUCUGGUAGGAUAUACAUUAUAUAAGAUAUACAUGAGGAUCACCCAUGUAGAAGGACUAGAGUCUA |  |  | 0.00647 µM | 0.00739 µM |
| UGAUCUGUCGCAGGAUAUUACGUUCGGGAUCUCACAUGAGGAUCACCCAUGUAAGAAGGGCGAACAGCAUUCCGGGUCGGGCAA |  |  | 0.0196 µM | 0.0754 µM |

Reference: the EternaBench riboswitch data
